Converted amounts (≈) assume the structure as drawn.
How the values were obtained:
[1] = test system: Escherichia coli; experiment: Tested for minimum inhibitory concentration against Escherichia coli; type: functional
Method in brief: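 Agar dilution on BHI agar with 2-fold dilutions; spots of 10^4–10^5 CFU applied by multipoint inoculator, 18 h at 37 °C, growth judged visually.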

[2] = test system: Escherichia coli; experiment: Tested for growth inhibition against Escherichia coli; type: functional; parameters: concentration or dose not given beside the values
Method in brief: (§1)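 Broth growth assay in BHI medium; log-phase culture (24 h plate, 1 h then 2 h at 37 °C with shaking) added to tubes with derivative at 20 mM final, 37 °C for 7 h. Starting CFU/mL 2×10^5 (E. coli) or 5×10^5 (L. inocua). Standard plate counts; % inhibition = (ΔCFU 0–7 h control − ΔCFU 0–7 h test)/ΔCFU 0–7 h control.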

[3] = test system: Listeria innocua; experiment: Tested for minimum inhibitory concentration against Listeria inocua; type: functional
[4] = target: Lactotransferrin (Bos taurus) (UniProt P24627); experiment: Tested for iron mobilization from lactoferrin at physiological pH after 24 hours
Lactotransferrin (Bos taurus), sequence (P24627 whole entry): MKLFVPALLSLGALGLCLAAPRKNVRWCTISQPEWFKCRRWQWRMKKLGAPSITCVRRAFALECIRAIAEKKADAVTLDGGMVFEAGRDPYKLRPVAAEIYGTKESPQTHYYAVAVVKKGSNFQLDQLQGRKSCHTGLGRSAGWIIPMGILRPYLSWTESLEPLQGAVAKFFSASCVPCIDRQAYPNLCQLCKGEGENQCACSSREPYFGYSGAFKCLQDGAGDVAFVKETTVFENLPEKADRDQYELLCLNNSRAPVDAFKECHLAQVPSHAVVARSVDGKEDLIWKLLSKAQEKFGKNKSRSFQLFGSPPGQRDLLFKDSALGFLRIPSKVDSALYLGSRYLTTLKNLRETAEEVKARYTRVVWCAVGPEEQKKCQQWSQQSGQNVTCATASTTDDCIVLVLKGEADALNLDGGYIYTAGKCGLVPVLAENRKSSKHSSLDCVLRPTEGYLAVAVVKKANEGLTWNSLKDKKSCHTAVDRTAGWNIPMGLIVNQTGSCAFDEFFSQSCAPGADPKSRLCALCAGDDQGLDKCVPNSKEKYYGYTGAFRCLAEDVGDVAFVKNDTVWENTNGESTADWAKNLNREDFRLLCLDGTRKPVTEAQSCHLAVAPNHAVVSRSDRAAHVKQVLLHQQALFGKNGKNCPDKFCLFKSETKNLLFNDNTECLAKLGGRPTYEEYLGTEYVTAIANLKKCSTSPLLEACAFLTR
Method in brief: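 Lactoferrin fully iron(III)-saturated with FeCl3 in 0.1 M sodium bicarbonate overnight at room temperature (0.78 mM iron); 1.0 mL dialysed against 4 mL chelator (2 mM in 4× PBS) for 24 h at room temperature. Dialysate absorbance at 456 nm, converted by chelator–iron(III) calibration curves; protected derivatives measured after adding an unprotected chelator to the dialysate.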

[5] = test system: Listeria innocua; experiment: Tested for growth inhibition against Listeria inocua; type: functional; parameters: concentration or dose not given beside the values; method in brief: as §1

Compound | MIC [1] [mM] | MIC [3] [mM] | Iron mobilized [4] [%] | Growth inhibition [2] [%] | Growth inhibition [5] [%]
Cc1c(OCc2ccccc2)c(=O)ccn1CCN | 50 (≈ 12900 µg/mL) | 50 (≈ 12900 µg/mL) | 4 | 0 | 34
CCn1ccc(=O)c(OCc2ccccc2)c1C | 50 (≈ 12200 µg/mL) | 50 (≈ 12200 µg/mL) | 2 | 53 | 72
C=C(C)C(=O)NCCn1ccc(=O)c(O)c1C | 5 (≈ 1180 µg/mL) | 25 (≈ 5910 µg/mL) | 63 | 100 | 90

Continued, in another order:

MIC [1] [mM] | MIC [3] [mM] | Iron mobilized [4] [%] | Compound | Growth inhibition [2] [%] | Growth inhibition [5] [%]
5 (≈ 1110 µg/mL) | 25 (≈ 5560 µg/mL) | 62 | C=CC(=O)NCCn1ccc(=O)c(O)c1C | 100 | 87
5 (≈ 841 µg/mL) | 25 (≈ 4200 µg/mL) | 60 | Cc1c(O)c(=O)ccn1CCN | 100 | 93
5 (≈ 1120 µg/mL) | 25 (≈ 5610 µg/mL) | 61 | CCC(=O)NCCn1ccc(=O)c(O)c1C | 100 | 86
5 (≈ 766 µg/mL) | 25 (≈ 3830 µg/mL) | 71 | CCn1ccc(=O)c(O)c1C | 100 | 89
